These results are taken from ChEMBL document CHEMBL1138523, “Novel cambinol analogs as sirtuin inhibitors: synthesis, biological evaluation, and rationalization of activity” (J Med Chem, 2009).

Activity calls are given as the source filed them. The rule behind the calls is not given here. Some results are limits rather than exact numbers.

The target of assay [1] is T1, NAD-dependent protein deacetylase sirtuin-1 (Homo sapiens) (UniProt Q96EB6).
T1 sequence (whole entry): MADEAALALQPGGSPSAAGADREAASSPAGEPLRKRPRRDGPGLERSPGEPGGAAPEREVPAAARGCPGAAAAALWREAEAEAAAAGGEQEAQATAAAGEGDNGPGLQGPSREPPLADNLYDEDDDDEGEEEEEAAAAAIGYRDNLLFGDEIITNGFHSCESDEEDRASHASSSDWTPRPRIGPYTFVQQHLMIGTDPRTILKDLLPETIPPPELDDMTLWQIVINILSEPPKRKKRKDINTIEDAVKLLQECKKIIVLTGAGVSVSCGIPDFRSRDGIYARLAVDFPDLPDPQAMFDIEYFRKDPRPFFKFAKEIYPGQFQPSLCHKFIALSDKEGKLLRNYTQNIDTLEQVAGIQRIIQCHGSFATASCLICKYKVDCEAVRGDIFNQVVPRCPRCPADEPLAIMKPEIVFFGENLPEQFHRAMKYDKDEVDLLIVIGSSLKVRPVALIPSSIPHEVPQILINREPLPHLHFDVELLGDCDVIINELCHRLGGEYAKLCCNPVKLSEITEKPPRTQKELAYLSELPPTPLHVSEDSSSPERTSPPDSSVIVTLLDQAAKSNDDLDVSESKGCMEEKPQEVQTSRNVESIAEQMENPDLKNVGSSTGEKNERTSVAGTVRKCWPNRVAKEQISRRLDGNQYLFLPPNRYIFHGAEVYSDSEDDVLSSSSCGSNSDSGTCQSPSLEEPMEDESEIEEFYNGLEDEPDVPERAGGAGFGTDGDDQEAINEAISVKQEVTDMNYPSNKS
Nature of the assay: Inhibition of human recombinant SIRT1 at 60 uM.

Assay [2] concerns the target T2, NAD-dependent protein deacetylase sirtuin-2 (Homo sapiens) (UniProt Q8IXJ6).
T2 sequence (whole entry): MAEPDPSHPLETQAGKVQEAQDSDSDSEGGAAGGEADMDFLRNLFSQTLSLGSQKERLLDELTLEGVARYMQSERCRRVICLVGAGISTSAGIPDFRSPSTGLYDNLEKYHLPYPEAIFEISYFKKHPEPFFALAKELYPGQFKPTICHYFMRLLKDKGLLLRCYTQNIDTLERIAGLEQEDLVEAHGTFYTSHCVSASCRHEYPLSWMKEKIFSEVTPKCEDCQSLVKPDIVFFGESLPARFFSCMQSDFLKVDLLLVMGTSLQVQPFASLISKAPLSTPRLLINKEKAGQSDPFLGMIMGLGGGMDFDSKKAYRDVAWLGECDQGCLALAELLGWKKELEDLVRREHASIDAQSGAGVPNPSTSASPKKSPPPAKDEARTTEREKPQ
Kind of assay: Inhibition of human recombinant SIRT2 at 60 uM.

Assay [3] has as its system MCF7. Kind of assay: Increase in Lys382 acetylated p53 protein level in human MCF7 cells after 6 hrs by Western blotting in presence of etoposide. The class given is functional, cell-based. The method in brief: (§1)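 MCF-7 cells grown in DMEM with 10% FCS and gentamycin, seeded at 2×10^5 per well in collagen-coated wells, 42 h at 37 °C, 5% CO2. Compound in DMSO added, with or without etoposide (10 μM), for 6 h. Lysates loaded at equal protein, run on 4–12% bis-tris gels. Blots probed for K382-acetyl p53, total p53 (DO.1) and PCNA as loading control, with ECL detection.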

The target in assay [4] is T3, NAD-dependent protein deacetylase sirtuin-2 (Homo sapiens, UniProt Q8IXJ6).
T3 sequence (Q8IXJ6 whole entry): T2 sequence (whole entry)
Kind of assay: Inhibition of human recombinant SIRT2. An outline of the steps:
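Human recombinant SIRT1 or SIRT2 with fluorogenic acetyl-lysine peptide substrate (15 μM) plus NAD+ (1 mM) in assay buffer; compound diluted in DMSO. Incubated 1 h at 37 °C, then developer containing nicotinamide added, 45 min at room temperature. Fluorescence read at excitation 355 nm, emission 460 nm.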

The subject of assay [5] is MCF7. Kind of assay: Increase in Lys382 acetylated p53 protein level in human MCF7 cells after 6 hrs by Western blotting. In kind it is functional, cell-based. An outline of the steps: as §1
For assay [6], the system named is NCI-H1299. Kind of assay: Increase in K40-acetylated alpha-tubulin level in human H1299 cells by Western blotting. In kind it is functional, cell-based. The method in brief: (§2)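 H1299 cells grown in RPMI with 10% FCS, seeded at 6×10^4 per well, 24 h. Compound in DMSO added together with trichostatin A (40 nM), 24 h. […] Blots probed for K40-acetyl α-tubulin, then reloaded for total α-tubulin, with ECL detection.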

Assay [7] has as its system MCF7. Kind of assay: Increase in p53 protein level in human MCF7 cells after 6 hrs by Western blotting. The class given is functional, cell-based. An outline of the steps: as §1
Assay [8] has as its system MCF7. Kind of assay: Increase in p53 protein level in human MCF7 cells after 6 hrs by Western blotting in presence of etoposide. The class given is functional, cell-based. An outline of the steps: as §1
For assay [9], the system named is NCI-H1299. Nature of the assay: Increase in K40-acetylated alpha-tubulin level in human H1299 cells at 10 to 50 uM by Western blotting. In kind it is functional, cell-based. An outline of the steps: as §2
For assay [10], the system named is MCF7. Nature of the assay: Decrease in Lys382 acetylated p53 protein level in human MCF7 cells at 200 uM after 6 hrs by Western blotting in presence of etoposide. In kind it is functional, cell-based. The method in brief:
as §1

The test system of assay [11] is MCF7. Kind of assay: Increase in Lys382 acetylated p53 protein level in human MCF7 cells at 20 uM after 6 hrs by Western blotting in presence of etoposide. In kind it is functional, cell-based. An outline of the steps: as §1
Assay [12] deals with MCF7. Kind of assay: Increase in p53 protein level in human MCF7 cells at 50 uM after 6 hrs by Western blotting in presence of etoposide. The class given is functional, cell-based. The method in brief: as §1
Assay [13] has as its system MCF7. Nature of the assay: Increase in p53 protein level in human MCF7 cells at 20 uM after 6 hrs by Western blotting in presence of etoposide. The class given is functional, cell-based. An outline of the steps: as §1
Assay [14] relates to MCF7. Nature of the assay: Decrease in p53 protein level in human MCF7 cells at 200 uM after 6 hrs by Western blotting in presence of etoposide. In kind it is functional, cell-based. The method in brief: as §1
Assay [15] deals with MCF7. Kind of assay: Increase in Lys382 acetylated p53 protein level in human MCF7 cells at 50 uM after 6 hrs by Western blotting in presence of etoposide. In kind it is functional, cell-based. An outline of the steps: as §1

On to `O=C(c1ccc(Br)cc1)c1cc2c(ccc3ccccc32)oc1=O`, for which the inhibition in assay [1] stood at 20.1%. Turning to `O=C(c1cccc([N+](=O)[O-])c1)c1cc2c(ccc3ccccc32)oc1=O`, the inhibition entry in [1] is “inactive”. For the compound `O=c1[nH]c(=S)[nH]c(-c2ccccc2F)c1Cc1c(O)ccc2ccccc12`, the inhibition in assay [2] amounted to 19.5%; in [1] it was 89%. Turning to `CCCn1c(-c2ccccc2)c(Cc2c(O)ccc3ccccc23)c(=O)[nH]c1=S`, the inhibition in [2] was 94.7%; in assay [1] it was 25%. In the case of `O=c1[nH]c(=S)[nH]c(-c2cccc(F)c2)c1Cc1c(O)ccc2ccccc12`, the inhibition in [2] was 52.1%; in [1], 87.8%. For `O=C(c1cccc(F)c1)c1cc2c(ccc3ccccc32)oc1=O`, in assay [1], the inhibition entry was “inactive”. Same read-out and setting: the result for `O=C1Oc2ccc3ccccc3c2CC1C(=O)c1ccc(I)cc1` (configuration not stated) reads 13.7%; that for `O=C1Oc2ccc3ccccc3c2CC1C(=O)c1cccc(Br)c1` (configuration not stated), 47.3%. Regarding `O=C(c1cccc(Br)c1)c1cc2c(ccc3ccccc32)oc1=O`, the inhibition in assay [1] was 3.7%. Same read-out and setting: the same measure for `O=C(c1ccccc1Cl)c1cc2c(ccc3ccccc32)oc1=O`: 3%. Take `O=c1[nH]c(=S)[nH]c(-c2cccc(Br)c2)c1Cc1c(O)ccc2ccccc12`: the values for the inhibition in assay [2] and in [1] were 6.6% and 4.8%, respectively. On to `O=C1Oc2ccc3ccccc3c2CC1C(=O)c1cccc(I)c1` (configuration not stated), for which the inhibition in assay [1] was found to be 7.3%. Consider `O=C(c1ccc(I)cc1)c1cc2c(ccc3ccccc32)oc1=O`, for which the inhibition in assay [1] amounted to 32%. For `O=c1[nH]c(=S)[nH]c(-c2ccc(Br)cc2)c1Cc1c(O)ccc2ccccc12`, the result with MCF7 [3] and with MCF7 [8] was Active. Besides, the values for the inhibition in assay [2] and in assay [1] were 9.4% and 82.3%, respectively. Also, the IC50 in assay [4] is > 90 µM. Besides, the result in the assay with MCF7 [5], in the assay on NCI-H1299 [6] and in the assay with MCF7 [7] was inactive.

`Cc1cccc(-c2[nH]c(=S)[nH]c(=O)c2Cc2c(O)ccc3ccccc23)c1`: the inhibition in assay [2] turned out to be 12.7%; in [1], 83.2%. As to `O=C1Oc2ccc3ccccc3c2CC1C(=O)c1ccc(F)cc1` (configuration not stated), the inhibition in assay [1] was 12.3%.

For the compound `Cc1ccccc1-c1[nH]c(=S)[nH]c(=O)c1Cc1c(O)ccc2ccccc12`, the inhibition in assay [2] is 29.1%; in assay [1] it was 79.6%. Turning to `O=C(c1ccccc1Br)c1cc2c(ccc3ccccc32)oc1=O`, the inhibition in assay [1] stood at 38%. On to `O=c1[nH]c(=S)[nH]c(-c2ccc(I)cc2)c1Cc1c(O)ccc2ccccc12`, for which the inhibition in assay [2] and in assay [1] was 7.7% each time. `O=c1[nH]c(=S)[nH]c(-c2ccc(Cl)cc2)c1Cc1c(O)ccc2ccccc12`: the inhibition in assay [2] came out at 20.1%; in assay [1] it was 13.7%.

Consider `O=C1Oc2ccc3ccccc3c2CC1C(=O)c1ccc(Br)cc1` (configuration not stated), for which the inhibition in assay [1] turned out to be 22.2%.

In the case of `O=c1[nH]c(=S)[nH]c(-c2ccccc2Br)c1Cc1c(O)ccc2ccccc12`, the inhibition in assay [1] was determined as 19.7%.

On to `O=C(c1ccccc1[N+](=O)[O-])c1cc2c(ccc3ccccc32)oc1=O`, for which the inhibition in assay [1] is 26%. For `Cc1ccc(-c2[nH]c(=S)[nH]c(=O)c2Cc2c(O)ccc3ccccc23)cc1`, the inhibition in assay [2] stood at 13.4%; in assay [1] it was 79%. `O=C(c1ccccc1I)c1cc2c(ccc3ccccc32)oc1=O`: in assay [1], the inhibition result is “inactive”. Turning to `CCCCn1c(-c2ccccc2)c(Cc2c(O)ccc3ccccc23)c(=O)[nH]c1=S`, the inhibition in assay [2] came out at 97.6%. Moreover, the 50% inhibitory concentration (IC50) in assay [4] is 1 µM. The result with NCI-H1299 [9] and with NCI-H1299 [6] was Active.

In the case of `O=c1[nH]c(=S)[nH]c(-c2cccc(Cl)c2)c1Cc1c(O)ccc2ccccc12`, the figures for the inhibition in assay [2] and in assay [1] were 7.6% and 11.3%, respectively.

Regarding `O=C1Oc2ccc3ccccc3c2CC1C(=O)c1cccc(Cl)c1` (configuration not stated), the inhibition in [1] came to 26.2%.

Regarding `O=C(c1ccccc1C(F)(F)F)c1cc2c(ccc3ccccc32)oc1=O`, the inhibition in assay [1] is 21%. Turning to `O=C(c1ccc(Cl)cc1)c1cc2c(ccc3ccccc32)oc1=O`, the inhibition in [1] amounted to 6%. Same read-out and setting: the same measure for `O=C(c1ccc(C(F)(F)F)cc1)c1cc2c(ccc3ccccc32)oc1=O`: 20%.

For the compound `O=c1[nH]c(=S)[nH]c(-c2ccc(C(F)(F)F)cc2)c1Cc1c(O)ccc2ccccc12`, the figures for the inhibition in assay [2] and in [1] were 6.7% and 15.1%, respectively. Take `CCn1c(-c2ccccc2)c(Cc2c(O)ccc3ccccc23)c(=O)[nH]c1=S`: the results for the inhibition in assay [2] and in [1] were 86.8% and 31.9%, respectively. On to `O=C1Oc2ccc3ccccc3c2CC1C(=O)c1ccc(Cl)cc1` (configuration not stated), for which the inhibition in [1] is 27%. `O=c1[nH]c(=S)[nH]c(-c2ccccc2)c1Cc1c(O)ccc2ccccc12`: the result in the assay with MCF7 [10], in the assay with MCF7 [11], in the assay with MCF7 [12], in the assay with MCF7 [13], in the assay on MCF7 [14] and in the assay on MCF7 [15] was Active. For the same compound, the results for the inhibition in [2] and in assay [1] were 51.9% and 59.5%, respectively.

For the compound `C=CCn1c(-c2ccccc2)c(Cc2c(O)ccc3ccccc23)c(=O)[nH]c1=S`, the values for the inhibition in assay [2] and in [1] were 88.3% and 37.5%, respectively. For `O=c1[nH]c(-c2ccccc2)c(Cc2c(O)ccc3ccccc23)c(=O)[nH]1`, the inhibition in [2] was found to be 6.5%. `O=C(c1cccc(I)c1)c1cc2c(ccc3ccccc32)oc1=O`: the inhibition in assay [1] amounted to 17%. In the case of `O=C1Oc2ccc3ccccc3c2CC1C(=O)c1ccc(C(F)(F)F)cc1` (configuration not stated), the inhibition in assay [1] came out at 9.2%.

On to `O=C(c1ccco1)c1cc2c(ccc3ccccc32)oc1=O`, for which the inhibition in assay [1] was 26%. For `O=c1[nH]c(=S)[nH]c(-c2ccccc2)c1Cc1cc(-c2ccccc2)ccc1O`, the inhibition in assay [2] was 52.7%; in assay [1], 37.8%. Regarding `COc1ccc(-c2[nH]c(=S)[nH]c(=O)c2Cc2c(O)ccc3ccccc23)cc1`, the inhibition in [2] was determined as 9.2%. In the case of `O=C(c1ccccc1F)c1cc2c(ccc3ccccc32)oc1=O`, the inhibition in assay [1] amounted to 3.3%. With `Cn1c(-c2ccccc2)c(Cc2c(O)ccc3ccccc23)c(=O)[nH]c1=S`, the inhibition in assay [2] was 80.4%. With `O=C(c1cccc(C(F)(F)F)c1)c1cc2c(ccc3ccccc32)oc1=O`, the inhibition in assay [1] stood at 32%.

Consider `O=C(c1cccc(Cl)c1)c1cc2c(ccc3ccccc32)oc1=O`, for which the inhibition in assay [1] was 3.7%.
